# CYP2C19 inh: inhibitors of human CYP2C19 | 21% of 96,000 active | CYP2C19 Supersomes, luciferin-H EGE luminescence, 30 min | P33261 | AID 778 | inhibition, % at 5 µM;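 active means CYP2C19 inhibition above a set limit at 5 µM in the primary screen, cut at about 50% in these data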
# CYP2C9 inh: human CYP2C9 inhibition. P11712. CYP2C9 Supersomes, luciferin-H conversion, luminescence. inhibition, % at 5 µM. 20% of 96,000 active;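 active means blocking of liver enzyme CYP2C9 beyond about 50% at 5 µM, limit read from the data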
# Target sequence (P11712 whole entry, looked up): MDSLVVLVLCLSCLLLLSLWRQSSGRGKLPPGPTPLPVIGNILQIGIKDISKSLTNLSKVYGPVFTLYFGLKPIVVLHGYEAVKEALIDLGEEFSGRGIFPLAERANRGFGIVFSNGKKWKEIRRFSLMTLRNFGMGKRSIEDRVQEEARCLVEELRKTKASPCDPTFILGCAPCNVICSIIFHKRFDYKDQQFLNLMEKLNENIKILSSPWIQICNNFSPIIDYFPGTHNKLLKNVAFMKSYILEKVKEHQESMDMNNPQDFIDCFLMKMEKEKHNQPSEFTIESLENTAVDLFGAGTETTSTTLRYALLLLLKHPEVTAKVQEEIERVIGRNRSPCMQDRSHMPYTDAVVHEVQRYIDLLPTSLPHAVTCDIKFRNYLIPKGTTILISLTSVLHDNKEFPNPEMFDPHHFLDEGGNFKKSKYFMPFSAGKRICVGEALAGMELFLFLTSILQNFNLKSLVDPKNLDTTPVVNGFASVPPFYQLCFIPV
# Cav3 T inh: blocks human Cav3.2 T-type calcium channel; O95180; Cav3.2-expressing cells, Fluo-4 calcium fluorescence FDSS; hits give low values; B-score at 10 µM; 4% of 100,000 active; AID 449739;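 active means single-dose well whose peak fluorescence ratio is a statistical outlier from its plate by either plate-standardised score or position-corrected B-score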
# CYP2C19 activ: increases human CYP2C19 enzyme activity | recombinant CYP2C19, luciferin-H EGE luminescence; hits give high values; 0 = fully inhibited enzyme, 1 = untreated enzyme | activation factor at 5 µM | 96,000 tested, under 10 active | AID 1025;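 active means activation factor of at least 2 at 5 µM in the primary screen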
# CYP2C9 act: CYP2C9 (human) activation | P11712 | recombinant CYP2C9, luciferin-H conversion, luminescence; hits give high values; factor 1 = untreated enzyme, 0 = blocked | activation factor at 5 µM | 1.4% of 96,000 active;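 active means activation factor of 2 or more for CYP2C9 at a 5 µM dose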
# HIV Rev-RRE inh: inhibitors of HIV-1 Rev-RRE RNA interaction | P05866 | AID 704 | 0.79% of 97,000 active | Rev peptide-RRE RNA binding, FRET | inhibition, % at 8 µM;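 active means inhibition above the screen-wide mean plus 3 SD, cut at about 35% in these data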
# Target sequence (P05866 whole entry, looked up): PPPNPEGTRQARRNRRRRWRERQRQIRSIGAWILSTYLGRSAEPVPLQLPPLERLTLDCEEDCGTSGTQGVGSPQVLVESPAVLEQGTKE
#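 Assay system: labelled RRE RNA duplex and labelled Rev peptide / Medium: HEPES pH 7.5 salt buffer with EDTA / Reagent: labelled Rev peptide / Schedule: 5 + 15 min at 25 °C / Signal: FRET, excitation 480 nm, emission 540 nm donor and 671 nm acceptor / Benchmarks: DMSO and neomycin B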
# Numbers stand for hits; . = inactive; / = not tested or not shown. An excerpt weighted towards active compounds, which were near 27% of everything screened.
SMILES,CYP2C19 inh,CYP2C9 inh,Cav3 T inh,CYP2C19 activ,CYP2C9 act,HIV Rev-RRE inh
Cc1ccc(S(=O)(=O)N(C)Cc2nc(-c3ccccn3)no2)cc1,.,.,.,.,.,.
c1ccc(Cc2nn3c(-c4ccncc4)nnc3s2)cc1,99.0,83.7,.,.,.,.
Cc1cc(C)nc(N2CCN(CC(=O)NCc3ccccc3)CC2)n1,.,.,.,.,.,.
CCC(=O)N1CCc2cc(Br)cc(S(=O)(=O)CCC(=O)NCCc3ccccc3)c21,.,72,.,.,.,.
O=S(=O)(c1cccc(NC(=S)Nc2ccc(Br)cc2Cl)c1)N1CCOCC1,.,.,.,.,.,.
CC(=O)Nc1nc2cc3c(cc2s1)OCO3,64,.,.,.,.,.
Cc1nc(N)nc(-c2ccccc2O)n1,.,.,.,.,.,.
Cc1ccc(NC(=O)/C(=C\c2ccccc2)NC(=O)/C=C/c2ccccc2)cc1,.,.,-4.9,.,.,.
O=C(COC(=O)Cc1ccc(S(=O)(=O)N2CCOCC2)s1)NCc1ccccc1,.,.,.,.,.,.
C=CCOc1ccc2ccccc2c1CNc1ncn[nH]1,84,62,.,.,.,.
CC(C)n1c(CCCO)nc2ccccc21,.,.,.,.,.,/
COC(=O)C1=C(O)/C(=C\c2ccc(CNC(=O)C(=O)Nc3ccc(C)c(C)c3)o2)N=C1C,50.0,80.2,.,.,.,.
CC(C)CCn1c(N2CCc3ccccc3C2)nc2c1c(=O)[nH]c(=O)n2C,/,/,.,/,/,/
Cc1ccc(-c2nc(CS(=O)(=O)CC(=O)N3CCc4ccccc4C3)c(C)o2)cc1,.,71.8,-8.98,.,.,/
CCCn1c2c(c(O)c(C(=O)Nc3nc(C)cs3)c1=O)CCCC2,.,.,.,.,.,.
COc1cc(C2C3C(=O)N(Cc4ccccc4)C(=O)C3ON2c2ccccc2)cc(OC)c1O (stereo not given),.,56,.,.,.,.
CC(C)CC(=O)Nc1ccc(C(=O)Cn2nc(C(=O)O)c3ccccc3c2=O)cc1,.,.,.,.,.,.
CCc1c(C)nc2ncnn2c1N1CCC(C(=O)Nc2ccc(C)cc2)CC1,.,59,.,.,.,.
CN(Cc1ccccc1)S(=O)(=O)c1ccc(C(=O)Nc2nnc(C3CC3)o2)cc1,.,85,.,.,.,.
O=C(c1ccco1)N(Cc1ccc([N+](=O)[O-])cc1)c1ccc(Cl)cc1,.,94,-6.9,.,.,.
O=C(O)C[C@H]1c2ccccc2S(=O)(=O)N1C1CCCC1,/,/,.,/,/,/
O=C(NCc1ccccc1Cl)c1cnn2cccnc12,.,.,.,.,.,.
O=C1NC2(NN1c1ccccc1)C1CC3CC(C1)CC2C3 (stereo not given),.,.,.,.,.,.
COc1ccc2nc(NC(=O)CNS(=O)(=O)c3cccs3)sc2c1,64,.,.,.,.,.
Cn1cccc1-c1nc2ccc(NC(=O)c3ccccc3)cc2[nH]1,78,68,.,.,.,.
SMILES,CYP2C19 inh,CYP2C9 inh,Cav3 T inh,CYP2C19 activ,CYP2C9 act,HIV Rev-RRE inh
C=CCn1c(=NC(=O)C2CC2)sc2cc(NC(C)=O)ccc21,.,.,/,.,.,.
CCOC(=O)c1nnn(-c2nonc2-n2cccc2)c1CCl,.,68.2,.,.,.,.
COc1ccccc1OCC(=O)Nc1cccc(-c2nc3ccccc3o2)c1,.,.,.,.,.,.
COCCn1c(C)cc(C(=O)CSc2ncn[nH]2)c1C,.,.,.,.,.,.
Cc1ccc2c(c1)NC(=O)C(N1CCOCC1)(C(F)(F)F)O2 (stereo not given),55,.,.,.,.,.
COC(=O)CCCC1=CC2=C(c3ccccc3)C(=O)C(C)(OC(=O)C3CCCC3)C(=O)C2=CN1C(CO)CO (stereo not given),/,/,.,/,/,/
O=c1nc2ccccc2c2n1CC(CN1CCN(c3ccccc3F)CC1)N2 (stereo not given),.,.,.,.,.,.
C=CCNC(=S)NNC(=O)c1ccc(OC(C)C)cc1,.,.,.,.,.,.
CCCCn1c(SCC(=O)Nc2nccs2)nc2ccccc2c1=O,.,.,.,.,.,.
CCS(=O)(=O)NCCc1cc2c(OC)ccc(OC)c2[nH]c1=O,/,/,.,/,/,.
O=S(=O)(Cc1ccccc1)N1CCc2ccccc2C1,97,.,.,.,3.7,.
O=C(CSc1ncc(-c2ccccc2)[nH]1)Nc1ccccc1,75.1,56.4,.,.,.,.
O=C(COc1ccc(/C=N/NS(=O)(=O)c2ccccc2)cc1)Nc1ccccc1,.,68.2,/,.,.,.
COc1ccc(NC(=O)c2cc([N+](=O)[O-])nn2Cc2ccccc2)c(C)c1,.,.,.,.,.,.
O=C(c1ccccc1)N1CCN(C2CC3CCC2C3)CC1 (stereo not given),82,.,.,.,.,.
Cc1nn(Cc2ccccc2)c(C)c1NC(=O)c1noc2c1CCc1ccccc1-2,.,61.2,-6.26,.,.,.
COC(=O)c1ccc2ccn(CC(=O)NC(C)C)c2c1,.,.,.,.,.,.
CC1C/C(=N/NC(=O)c2cccc(F)c2)c2ccc(O)cc2C1 (stereo not given),51,.,.,.,.,.
COC(=O)[C@@H]1C[C@@H]2CC[C@@H](O)C[C@@H]2N1Cc1ccccc1OS(=O)(=O)c1ccc(C)cc1,/,/,.,/,/,/
COCC(=O)N(Cc1nc2ccccc2c(=O)[nH]1)Cc1cccs1,.,52,.,.,.,.
CCCc1nc(SCC(=O)c2ccccc2)c2c(=O)n(C)c(=O)n(C)c2n1,.,86.0,.,.,.,.
C=CCOc1ccccc1/C=c1\sc2nc(=O)c(C)nn2c1=O,/,/,.,/,/,.
CCn1c(=S)ccc2ccc(OC)cc21,63.5,.,.,.,.,.
CC(C)(C)NC(=O)c1ccc(NC(=O)C2COc3ccccc3O2)cc1 (stereo not given),.,.,.,.,.,/
COc1ccc(S(=O)(=O)Cc2ccc(C(=O)NCc3ccccn3)o2)cc1,.,.,.,.,.,.
CCOC(=O)c1c(C)[nH]c(C(=O)Cn2nnc(-c3ccc(Cl)cc3)n2)c1C,.,.,.,.,.,.
CCOC(=O)CN1C(=O)C(Sc2n[nH]c(-c3ccccc3)n2)CCc2ccccc21 (stereo not given),88.7,92.9,.,.,.,.
Cc1nc(CS(=O)(=O)c2ccc(Cl)cc2)cc(Sc2ccc(Cl)cc2)n1,.,88.3,-5.32,.,.,.
Cc1cc(O)c(C2(C(F)(F)F)NCCNC2=O)cc1C (stereo not given),.,.,.,.,.,.
COc1cccc(CNC(=O)CCS(=O)(=O)c2cccc3nsnc23)c1,64,.,/,.,.,.

# Screening data from PubChem.
